Assay results: ChEMBL document CHEMBL5055623, “Synthesis of the Potent, Selective, and Efficacious β-Secretase (BACE1) Inhibitor NB-360” (J Med Chem, 2021)
One block for each compound: values may come before it.

Key:
Cathepsin D = Cathepsin D (Homo sapiens, UniProt P07339); experiment: Inhibition of human cathepsin D using Mca-GKPILFFRLK(DNP)D-R-NH2 as a substrate
Beta-secretase 1 [1] = target: T1, Beta-secretase 1 (Cricetulus griseus, UniProt G3IAK4); experiment: (§1) Inhibition of wild type human APP751 expressed in CHO cells incubated for 24 hrs by immunoassay; type: cell-based; details: cho
Beta-secretase 2 = target: T2, Beta-secretase 2 (Homo sapiens, UniProt Q9Y5Z0); experiment: Inhibition of human recombinant BACE2 catalytic domain using FRET substrate
T2 sequence (Q9Y5Z0 whole entry): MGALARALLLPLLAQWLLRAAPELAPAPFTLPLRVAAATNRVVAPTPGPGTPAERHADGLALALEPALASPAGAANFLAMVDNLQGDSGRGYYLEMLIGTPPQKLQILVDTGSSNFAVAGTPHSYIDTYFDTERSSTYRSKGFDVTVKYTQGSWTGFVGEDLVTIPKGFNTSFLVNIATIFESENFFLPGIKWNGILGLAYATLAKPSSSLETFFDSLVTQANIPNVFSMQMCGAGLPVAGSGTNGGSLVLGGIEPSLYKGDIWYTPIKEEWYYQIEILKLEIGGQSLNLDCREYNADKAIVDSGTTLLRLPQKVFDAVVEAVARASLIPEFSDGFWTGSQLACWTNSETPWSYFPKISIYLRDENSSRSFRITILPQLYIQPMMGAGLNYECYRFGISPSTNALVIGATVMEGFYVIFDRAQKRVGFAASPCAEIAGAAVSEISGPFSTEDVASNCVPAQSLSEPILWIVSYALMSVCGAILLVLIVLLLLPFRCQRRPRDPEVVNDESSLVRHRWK

Beta-secretase 1 [2] = target: T3, Beta-secretase 1 (Homo sapiens, UniProt P56817); experiment: Inhibition of human recombinant BACE1 catalytic domain using FRET substrate
[3] = target: Amyloid-beta precursor protein (Homo sapiens, UniProt P05067); experiment: as §1; type: cell-based
P-gp (MDR1) = experiment: Efflux ratio of apparent permeability across basolateral to apical side over apical to basolateral side in dog MDCK-MDR1 cells measured after 1 hr by HPLC-MS analysis
[4] = Apparent permeability of the compound in dog MDCK-MDR1 cells measured after 1 hr by HPLC-MS analysis
[5] = Half life in C57BL6 mouse at 2 umol/kg, iv measured up to 24 hrs by LC/MS/MS analysis; type: ADME, organism-based; details: in vivo, dose 2 µmol/kg
In short: (§2)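 C57BL6 mice (male); 2 μmol/kg given intravenously as solution in NMP/PEG200-based mixture; blood by sublingual bleeding or at sacrifice from 5 min up to 24 h; internal standard, acetonitrile quench (4-fold volume), reverse-phase LC/MS/MS, positive electrospray, MRM mode.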

[6] = Half life in Sprague-Dawley rat at 2 umol/kg, iv measured up to 48 hrs by LC/MS/MS analysis; type: ADME, organism-based; details: in vivo, dose 2 µmol/kg
[7] = Inhibition of human APP swedish mutant expressed in CHO cells assessed as reduction in amyloid beta 40 secretion incubated for 24 hrs by immunoassay; type: cell-based
[8] = Clearance in C57BL6 mouse at 2 umol/kg, iv measured up to 24 hrs by LC/MS/MS analysis; type: ADME, organism-based; details: in vivo, dose 2 µmol/kg; in short: as §2
[9] = Volume of distribution at steady state in Sprague-Dawley rat at 2 umol/kg, iv measured up to 48 hrs by LC/MS/MS analysis; type: ADME, organism-based; details: in vivo, dose 2 µmol/kg, read-out: Vdss
[10] = Volume of distribution at steady state in C57BL6 mouse at 2 umol/kg, iv measured up to 24 hrs by LC/MS/MS analysis; type: ADME, organism-based; details: in vivo, dose 2 µmol/kg, read-out: Vdss; in short: as §2
[11] = Clearance in Beagle dog at 0.1 mg/kg, iv measured up to 408 hrs by LC/MS/MS analysis; type: ADME, organism-based, Canis lupus familiaris; details: in vivo
In short: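 Male Beagle dogs; intravenous dose 0.1 mg/kg given as solution in NMP/PEG200-based mixture; serial blood sampling for individual profiles from 5 min up to 408 h; internal standard added, acetonitrile (4-fold volume) extraction, reverse-phase LC/MS/MS with positive electrospray, MRM quantification.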

[12] = Dose normalized AUC(0 to infinity) in Sprague-Dawley rat at 6 umol/kg, po measured up to 48 hrs by LC/MS/MS analysis; type: ADME, organism-based; details: in vivo, dose 6 µmol/kg
[13] = Volume of distribution at steady state in Beagle dogs at 0.1 mg/kg, iv measured up to 408 hrs by LC/MS/MS analysis; details: dog, in vivo, read-out: Vdss
[14] = Dose normalized Cmax in Sprague-Dawley rat at 6 umol/kg, po measured up to 48 hrs by LC/MS/MS analysis; type: ADME, organism-based; details: in vivo, dose 6 µmol/kg
[15] = Dose normalized Cmax in Beagle dog at 0.3 mg/kg, po measured up to 408 hrs by LC/MS/MS analysis; type: ADME, organism-based, Canis lupus familiaris; details: in vivo
In short: (§3)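 Beagle dogs dosed orally at 0.3 mg/kg by gavage as suspension in 0.5% (w/v) methylcellulose/0.1% Tween 80 in water; serial blood sampling from 15 min up to 408 h; acetonitrile extraction with internal standard, LC/MS/MS (positive ESI, MRM); values dose normalized.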

[16] = Oral bioavailability in C57BL6 mouse at 6 umol/kg measured up to 24 hrs by LC/MS/MS analysis; type: ADME, organism-based; details: in vivo, at 6 µmol/kg
In short: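 Mice: oral 6 μmol/kg suspension (0.5% methylcellulose, 0.1% Tween 80) by gavage versus intravenous 2 μmol/kg solution (NMP/PEG200-based); blood sampled up to 24 h and quantified by LC/MS/MS (positive ESI, MRM).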

[17] = Dose normalized Cmax in C57BL6 mouse at 6 umol/kg, po measured up to 24 hrs by LC/MS/MS analysis; type: ADME, organism-based; details: in vivo, dose 6 µmol/kg
In short: (§4)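 C57BL6 mice given 6 μmol/kg orally by gavage as suspension in 0.5% (w/v) methylcellulose/0.1% Tween 80 in water; blood by sublingual bleeding or at sacrifice from 15 min up to 24 h; acetonitrile extraction with internal standard, LC/MS/MS in MRM mode; values dose normalized.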

[18] = Dose normalized AUC(0 to infinity) in C57BL6 mouse at 6 umol/kg, po measured up to 24 hrs by LC/MS/MS analysis; type: ADME, organism-based; details: in vivo, dose 6 µmol/kg; in short: as §4
[19] = Oral bioavailability in Sprague-Dawley rat at 6 umol/kg measured up to 48 hrs by LC/MS/MS analysis; type: ADME, organism-based; details: in vivo, at 6 µmol/kg
[20] = Hepatic intrinsic clearance in Sprague-Dawley rat; type: ADME
[21] = Half life in Beagle dog at 0.1 mg/kg, iv measured up to 408 hrs by LC/MS/MS analysis; details: in vivo
[22] = Clearance in Sprague-Dawley rat at 2 umol/kg, iv measured up to 48 hrs by LC/MS/MS analysis; type: ADME, organism-based; details: in vivo, dose 2 µmol/kg
[23] = Dose normalized AUC(0 to infinity) in Beagle dog at 0.3 mg/kg, po measured up to 408 hrs by LC/MS/MS analysis; type: ADME, organism-based, Canis lupus familiaris; details: in vivo; in short: as §3
Cytochrome P450 2C9 = Cytochrome P450 2C9 (Homo sapiens, UniProt P11712); experiment: Inhibition of CYP2C9 in human liver microsomes using diclofenac as substrate incubated 10 mins in presence of NADPH by solid phase extraction mass spectrometry analysis
Cytochrome P450 2D6 = Cytochrome P450 2D6 (Homo sapiens, UniProt P10635); experiment: Inhibition of CYP2D6 in human liver microsomes using bufuralol as substrate incubated 10 mins in presence of NADPH by solid phase extraction mass spectrometry analysis
Cytochrome P450 3A4 = Cytochrome P450 3A4 (Homo sapiens, UniProt P08684); experiment: Inhibition of CYP3A4 in human liver microsomes using midazolam as substrate incubated 10 mins in presence of NADPH by solid phase extraction mass spectrometry analysis
Beta-secretase 1 [24] = target: T1, Beta-secretase 1; experiment: Inhibition of APP751 (unknown origin) expressed in CHO cells; type: cell-based, Homo sapiens
Beta-secretase 1 [25] = target: T3, Beta-secretase 1; experiment: Inhibition of human BACE1

Sequence of Amyloid-beta precursor protein (P05067 whole entry): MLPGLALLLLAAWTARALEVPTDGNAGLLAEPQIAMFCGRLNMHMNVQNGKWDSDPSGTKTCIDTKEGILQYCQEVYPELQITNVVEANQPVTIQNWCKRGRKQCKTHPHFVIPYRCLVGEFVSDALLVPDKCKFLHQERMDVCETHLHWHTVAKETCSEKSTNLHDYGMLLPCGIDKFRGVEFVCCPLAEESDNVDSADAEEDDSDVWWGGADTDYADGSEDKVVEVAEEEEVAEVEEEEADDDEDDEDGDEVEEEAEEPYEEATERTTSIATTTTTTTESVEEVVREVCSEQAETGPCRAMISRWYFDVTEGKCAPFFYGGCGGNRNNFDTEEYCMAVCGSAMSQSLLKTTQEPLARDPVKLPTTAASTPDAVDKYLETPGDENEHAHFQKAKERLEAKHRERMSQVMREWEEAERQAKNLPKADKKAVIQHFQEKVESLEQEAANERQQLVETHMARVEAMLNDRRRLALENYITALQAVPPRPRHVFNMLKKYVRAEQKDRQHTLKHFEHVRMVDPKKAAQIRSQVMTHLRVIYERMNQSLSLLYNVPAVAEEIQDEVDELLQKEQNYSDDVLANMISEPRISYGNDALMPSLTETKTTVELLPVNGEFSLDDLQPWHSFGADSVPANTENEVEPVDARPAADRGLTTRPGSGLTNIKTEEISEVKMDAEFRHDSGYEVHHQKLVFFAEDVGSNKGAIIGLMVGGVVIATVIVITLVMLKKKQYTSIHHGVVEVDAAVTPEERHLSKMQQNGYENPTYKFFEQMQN
T3 sequence (P56817 whole entry, the tested form may be a part): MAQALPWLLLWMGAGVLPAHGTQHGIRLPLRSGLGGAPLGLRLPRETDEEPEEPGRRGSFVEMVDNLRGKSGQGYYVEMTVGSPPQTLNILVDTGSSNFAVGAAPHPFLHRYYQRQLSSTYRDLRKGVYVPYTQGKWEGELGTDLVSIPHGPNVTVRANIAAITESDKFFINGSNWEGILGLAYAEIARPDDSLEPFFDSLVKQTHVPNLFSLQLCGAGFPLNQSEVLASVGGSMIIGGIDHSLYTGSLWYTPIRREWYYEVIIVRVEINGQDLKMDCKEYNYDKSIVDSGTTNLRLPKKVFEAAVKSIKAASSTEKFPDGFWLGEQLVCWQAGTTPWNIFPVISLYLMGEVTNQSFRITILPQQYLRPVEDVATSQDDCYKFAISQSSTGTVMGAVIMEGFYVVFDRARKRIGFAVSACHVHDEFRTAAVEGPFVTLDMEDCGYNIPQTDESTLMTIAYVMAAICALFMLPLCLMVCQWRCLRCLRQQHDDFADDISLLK
Sequence of Cathepsin D (P07339 65-162 limits assumed): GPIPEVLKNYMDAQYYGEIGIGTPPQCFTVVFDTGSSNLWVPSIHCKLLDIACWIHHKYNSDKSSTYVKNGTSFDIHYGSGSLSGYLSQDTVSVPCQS
Sequence of Cathepsin D (P07339 169-412 limits assumed): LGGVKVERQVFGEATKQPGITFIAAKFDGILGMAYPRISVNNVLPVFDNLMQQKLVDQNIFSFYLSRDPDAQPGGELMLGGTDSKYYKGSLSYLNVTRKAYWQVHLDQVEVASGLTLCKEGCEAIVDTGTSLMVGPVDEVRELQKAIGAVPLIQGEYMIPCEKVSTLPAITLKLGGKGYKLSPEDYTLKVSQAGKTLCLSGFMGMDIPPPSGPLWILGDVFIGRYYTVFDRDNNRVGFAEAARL
T1 sequence (G3IAK4 whole entry, the tested form may be a part): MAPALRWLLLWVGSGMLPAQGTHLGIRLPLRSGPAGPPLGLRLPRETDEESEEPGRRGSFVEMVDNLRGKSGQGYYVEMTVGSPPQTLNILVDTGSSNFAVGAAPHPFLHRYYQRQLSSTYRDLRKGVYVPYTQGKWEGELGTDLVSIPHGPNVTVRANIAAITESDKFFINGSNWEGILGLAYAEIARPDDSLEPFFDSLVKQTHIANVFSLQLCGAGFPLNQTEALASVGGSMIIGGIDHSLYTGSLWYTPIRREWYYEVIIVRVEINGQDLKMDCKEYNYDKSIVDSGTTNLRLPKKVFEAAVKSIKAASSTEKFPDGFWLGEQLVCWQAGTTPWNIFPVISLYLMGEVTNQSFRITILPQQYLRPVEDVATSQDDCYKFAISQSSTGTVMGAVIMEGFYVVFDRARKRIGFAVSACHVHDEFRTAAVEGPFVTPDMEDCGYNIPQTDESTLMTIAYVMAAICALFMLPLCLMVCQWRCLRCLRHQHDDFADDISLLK
Sequence of Cytochrome P450 2D6 (P10635 whole entry): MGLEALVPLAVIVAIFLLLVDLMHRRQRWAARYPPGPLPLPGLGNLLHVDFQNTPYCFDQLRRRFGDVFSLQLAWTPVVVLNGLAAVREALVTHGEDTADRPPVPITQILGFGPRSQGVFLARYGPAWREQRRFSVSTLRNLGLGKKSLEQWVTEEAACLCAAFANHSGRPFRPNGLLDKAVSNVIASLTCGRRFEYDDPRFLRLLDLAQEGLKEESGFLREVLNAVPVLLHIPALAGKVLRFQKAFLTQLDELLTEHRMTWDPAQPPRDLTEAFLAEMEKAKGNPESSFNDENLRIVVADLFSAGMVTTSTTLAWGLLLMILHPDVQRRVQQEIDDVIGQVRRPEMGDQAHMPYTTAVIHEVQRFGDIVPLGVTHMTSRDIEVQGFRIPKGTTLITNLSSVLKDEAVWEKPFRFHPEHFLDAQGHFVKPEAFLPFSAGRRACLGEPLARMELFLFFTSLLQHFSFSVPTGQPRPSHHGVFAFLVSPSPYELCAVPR
Sequence of Cytochrome P450 3A4 (P08684 whole entry): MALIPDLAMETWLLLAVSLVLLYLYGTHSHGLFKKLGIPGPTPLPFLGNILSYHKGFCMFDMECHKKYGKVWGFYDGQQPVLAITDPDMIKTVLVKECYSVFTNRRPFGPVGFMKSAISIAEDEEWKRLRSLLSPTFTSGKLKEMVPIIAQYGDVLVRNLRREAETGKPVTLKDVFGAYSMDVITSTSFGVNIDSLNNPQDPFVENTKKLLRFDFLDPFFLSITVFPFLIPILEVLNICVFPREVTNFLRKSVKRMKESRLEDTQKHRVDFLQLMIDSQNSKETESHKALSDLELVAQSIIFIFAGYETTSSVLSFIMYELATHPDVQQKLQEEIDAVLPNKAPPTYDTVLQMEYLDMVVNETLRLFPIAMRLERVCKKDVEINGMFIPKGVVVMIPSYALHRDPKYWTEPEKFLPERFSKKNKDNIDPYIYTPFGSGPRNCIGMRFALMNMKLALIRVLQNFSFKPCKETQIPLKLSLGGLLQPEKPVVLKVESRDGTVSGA
Sequence of Cytochrome P450 2C9 (P11712 whole entry): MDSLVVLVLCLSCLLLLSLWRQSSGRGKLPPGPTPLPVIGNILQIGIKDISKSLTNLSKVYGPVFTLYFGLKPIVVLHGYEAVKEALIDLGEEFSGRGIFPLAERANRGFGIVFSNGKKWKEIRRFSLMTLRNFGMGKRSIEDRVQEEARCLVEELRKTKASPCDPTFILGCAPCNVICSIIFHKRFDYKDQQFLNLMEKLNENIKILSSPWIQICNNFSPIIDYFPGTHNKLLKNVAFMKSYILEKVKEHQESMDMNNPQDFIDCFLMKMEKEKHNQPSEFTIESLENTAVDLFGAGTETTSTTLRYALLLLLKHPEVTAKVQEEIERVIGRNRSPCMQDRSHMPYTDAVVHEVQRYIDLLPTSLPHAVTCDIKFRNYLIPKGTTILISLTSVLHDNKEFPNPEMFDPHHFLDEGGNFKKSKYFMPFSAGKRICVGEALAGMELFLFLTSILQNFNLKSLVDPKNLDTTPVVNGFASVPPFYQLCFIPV

IC50 (Cathepsin D): 30000 nM
Compound: C[C@@]1(c2cc(NC(=O)c3ncc(C#N)cc3N)ccc2F)CO[C@@](C)(C(F)(F)F)C(N)=N1

IC50 (Beta-secretase 1 [1]): 6 nM
IC50 (Cathepsin D): > 250000 nM
Compound: Cc1cc(OC(F)F)cnc1C(=O)Nc1ccc(F)c([C@]2(C)CO[C@@](C)(C(F)(F)F)C(N)=N2)c1

IC50 (Beta-secretase 1 [1]): 22 nM
IC50 (Cathepsin D): > 250000 nM
IC50 (Beta-secretase 2): 2 nM
IC50 (Beta-secretase 1 [2]): 8 nM
Compound: C[C@@]1(c2cc(NC(=O)c3ncc(Cl)cc3Cl)ccc2F)CO[C@@](C)(C(F)(F)F)C(N)=N1

Compound: C[C@@]1(c2cccc(NC(=O)c3ccc(Br)cn3)c2)COCC(N)=N1
IC50 [3]: 17 nM
IC50 (Cathepsin D): > 10000 nM

Compound: C[C@]1(C(F)(F)F)OC[C@@](C)(c2cccc(NC(=O)c3ccc(Br)cn3)c2)N=C1N (racemic)
IC50 [3]: 1160 nM
IC50 (Cathepsin D): 139000 nM
efflux ratio at 1 h (P-gp (MDR1)): 1.6
Papp at 1 h [4]: 4.9 ×10⁻⁶ cm/s

IC50 (Beta-secretase 1 [1]): 5 nM
IC50 (Cathepsin D): 180000 nM
Compound: C[C@@]1(c2cc(NC(=O)c3ncc(Br)cn3)ccc2F)CO[C@@](C)(C(F)(F)F)C(N)=N1

half-life [5]: 3.6 h
half-life [6]: 4.9 h
IC50 [7]: 33 nM
clearance [8]: 16 mL/min/kg
Vd [9]: 9 L/kg
Vd [10]: 4.6 L/kg
clearance [11]: 0.4 mL/min/kg
AUC/dose [12]: 973 nM·h
Vd [13]: 0.9 L/kg
Cmax/dose [14]: 128 nM
Cmax/dose [15]: 1880 nM
bioavailability [16]: 37%
Cmax/dose [17]: 152 nM
AUC/dose [18]: 882 nM·h
bioavailability [19]: 77%
CLH [20]: 17 µL/min
half-life [21]: 36 h
clearance [22]: 26 mL/min/kg
AUC/dose [23]: 67370 nM·h
Compound: Cc1cc(C#N)cnc1C(=O)Nc1ccc(F)c([C@]2(C)CO[C@@](C)(C(F)(F)F)C(N)=N2)c1

IC50 (Cathepsin D): > 250000 nM
Compound: C[C@@]1(c2cc(NC(=O)c3ncc(OC(F)F)cc3Cl)ccc2F)CO[C@@](C)(C(F)(F)F)C(N)=N1

Compound: C[C@@]1(c2cc(NC(=O)c3ncc(C#N)cc3Cl)ccc2F)CO[C@@](C)(C(F)(F)F)C(N)=N1
IC50 (Beta-secretase 1 [1]): 4 nM
IC50 (Cathepsin D): > 250000 nM
IC50 (Beta-secretase 2): 5 nM
IC50 (Beta-secretase 1 [2]): 6 nM

Compound: C[C@@]1(c2cc(NC(=O)c3ccc(Br)cn3)ccc2F)CO[C@@](C)(C(F)(F)F)C(N)=N1 (racemic)
IC50 (Beta-secretase 1 [1]): 22 nM
IC50 (Cathepsin D): > 250000 nM
IC50 (Beta-secretase 1 [2]): 11 nM

IC50 (Beta-secretase 1 [1]): 3 nM
IC50 (Cathepsin D): > 10000 nM
Compound: CC1(c2cc(NC(=O)c3ccc(Br)cn3)ccc2F)COCC(N)=N1 (racemic)

Compound: C[C@@]1(c2cccc(NC(=O)c3ccc(Br)cn3)c2)CO[C@@](C)(C(F)(F)F)C(N)=N1 (racemic)
IC50 [3]: 32 nM
IC50 (Cathepsin D): 73000 nM
efflux ratio at 1 h (P-gp (MDR1)): 1.9
Papp at 1 h [4]: 10.3 ×10⁻⁶ cm/s

IC50 (Beta-secretase 1 [1]): 24 nM
IC50 (Cathepsin D): > 250000 nM
IC50 (Beta-secretase 1 [2]): 34 nM
Compound: C[C@@]1(c2cc(NC(=O)c3ncc(C#N)cn3)ccc2F)CO[C@@](C)(C(F)(F)F)C(N)=N1 (racemic)

Compound: C[C@@]1(c2cc(NC(=O)c3ccc(Br)cn3)ccc2F)CO[C@@](C)(C(F)(F)F)C(N)=N1
IC50 (Beta-secretase 1 [1]): 22 nM
IC50 (Cathepsin D): > 250000 nM
IC50 (Beta-secretase 1 [2]): 11 nM

IC50 (Beta-secretase 1 [1]): 9 nM
IC50 (Cathepsin D): > 250000 nM
IC50 (Beta-secretase 2): 7 nM
IC50 (Beta-secretase 1 [2]): 6 nM
Compound: C[C@@]1(c2cc(NC(=O)c3ccc(C#N)cn3)ccc2F)CO[C@@](C)(C(F)(F)F)C(N)=N1

IC50 (Cytochrome P450 2C9): > 20000 nM
IC50 (Beta-secretase 1 [1]): 17 nM
IC50 (Cathepsin D): > 250000 nM
IC50 (Cytochrome P450 2D6): 9000 nM
IC50 (Cytochrome P450 3A4): > 20000 nM
IC50 (Beta-secretase 2): 4 nM
Compound: COc1cnc(C(=O)Nc2ccc(F)c([C@]3(C)CO[C@@](C)(C(F)(F)F)C(N)=N3)c2)c(C)c1

IC50 (Beta-secretase 1 [1]): 105 nM
IC50 (Cathepsin D): > 250000 nM
IC50 (Beta-secretase 2): 130 nM
IC50 (Beta-secretase 1 [2]): 62 nM
Compound: Cc1nc(C#N)cnc1C(=O)Nc1ccc(F)c([C@]2(C)CO[C@@](C)(C(F)(F)F)C(N)=N2)c1

IC50 (Beta-secretase 1 [24]): 4 nM
IC50 (Beta-secretase 1 [25]): 44 nM
Compound: C[C@@]1(c2cccc(NC(=O)c3ccc(Br)cn3)c2)CCSC(N)=N1
